Measurements as given in ChEMBL document CHEMBL3102735, “Enhancing the pharmacodynamic profile of a class of selective COX-2 inhibiting nitric oxide donors” (Bioorg Med Chem, 2014).

What was measured:
[1] = system: J774; assay: Selectivity index, ratio of IC50 for COX-1 to IC50 for COX-2 in mouse J774 cells; format: cell-based
Outline: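 J774 macrophages stimulated 24 h with E. coli LPS (10 µg/mL) to induce COX-2, with or without compound (0.01–10 µM); supernatant PGE2 by RIA. Triplicate wells, three experiments, percent inhibition versus control, IC50 by sigmoidal fit; selectivity as COX-1/COX-2 IC50 ratio.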

[2] = system: Rattus norvegicus; assay: Drug metabolism in Wistar rat plasma assessed as 2-(1-(4-fluorophenyl)-2-methyl-5-(4-(methylsulfonyl)phenyl)-1H-pyrrol-3-yl)-N-(2-hydroxyethyl)acetamide metabolite at 10 mg/kg, iv up to 6 hrs by LC-MS/MS analysis; format: ADME, organism-based; set-up: dose 10 mg/kg, route intravenous; details: in vivo
Outline: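 Male Han Wistar rats, three per route, single 10 mg/kg/5 mL dose iv or po in 5% DMSO, 5% Cremophor EL, 0.1% Tween 80 in 150 mM phosphate buffer pH 7. Jugular-vein blood sampled, plasma methanol-precipitated, parent and hydroxy metabolite quantified by LC–MS/MS in positive ESI MRM mode (LLOQ 1–15 ng/mL).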

[3] = molecular target: T1, Prostaglandin G/H synthase 1 (Mus musculus, UniProt P22437); assay: Inhibition of COX-1 in mouse J774 cells using arachidonic acid as substrate assessed as inhibition of prostaglandin E2 production preincubated for 15 mins followed by substrate addition measured after 30 mins by RIA; format: cell-based
T1 sequence (P22437 whole entry): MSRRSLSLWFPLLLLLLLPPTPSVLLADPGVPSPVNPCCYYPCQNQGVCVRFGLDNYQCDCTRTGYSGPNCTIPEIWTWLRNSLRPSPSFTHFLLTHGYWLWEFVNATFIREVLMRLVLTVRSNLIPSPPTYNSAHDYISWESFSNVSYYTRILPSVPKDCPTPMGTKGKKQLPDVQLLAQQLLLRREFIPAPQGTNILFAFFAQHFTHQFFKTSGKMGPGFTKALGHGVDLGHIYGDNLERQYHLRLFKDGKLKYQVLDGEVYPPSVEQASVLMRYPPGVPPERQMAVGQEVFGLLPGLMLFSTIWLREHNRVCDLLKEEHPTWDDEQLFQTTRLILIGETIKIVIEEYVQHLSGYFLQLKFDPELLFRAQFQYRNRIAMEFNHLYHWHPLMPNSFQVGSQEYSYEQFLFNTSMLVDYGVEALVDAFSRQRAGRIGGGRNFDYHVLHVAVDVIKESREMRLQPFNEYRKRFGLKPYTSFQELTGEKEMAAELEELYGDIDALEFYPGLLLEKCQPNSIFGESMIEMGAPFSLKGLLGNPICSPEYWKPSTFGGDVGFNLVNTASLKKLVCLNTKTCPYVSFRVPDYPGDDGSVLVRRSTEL
Outline: (§1)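 J774 murine macrophages pretreated 15 min with compound (10 µM; lower concentrations 0.01–1 µM where needed), then incubated 30 min at 37 °C with 15 µM arachidonic acid; supernatant PGE2 measured by RIA. Triplicate wells, mean of three experiments of percent inhibition versus control; IC50 by sigmoidal fit.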

[4] = system: Mus musculus; assay: Analgesic activity in Swiss albino mouse assessed as reduction of acetic acid-induced writhing at 10 mg/kg, po measured every 10 mins after 5 mins of administration relative to control; format: functional; set-up: scale not given: the % may be the effect or the level left
Outline: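 Male Swiss albino mice (23–25 g), compound given orally in CMC vehicle; writhing induced by 0.6% acetic acid (10 mL/kg) ip. Stretching movements counted for 10 min, starting 5 min after administration; percent reduction versus CMC-treated animals.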

[5] = Stability of the compound in simulated gastric fluid assessed as compound remaining at pH 1.5 after 120 mins by LC-MS/MS analysis; format: physicochemical; details: read-out: Stability
Outline: (§2)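 1 mM DMSO stock added to 0.01 M PBS (pH 7.4) or 0.05 M simulated gastric fluid without pepsin (pH 1.5 with HCl); incubated in hybridisation oven; aliquots at 0, 30, 60, 120 min quenched with ice-cold acetonitrile containing internal standard; parent remaining (%) measured.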

[6] = Stability of the compound in phosphate buffer saline assessed as compound remaining at pH 7.4 after 30 mins by LC-MS/MS analysis; format: physicochemical; details: read-out: Stability; outline: as §2
[7] = molecular target: T2, Prostaglandin G/H synthase 2 (Homo sapiens, UniProt P35354); set-up: species or system Blood
T2 sequence (P35354 whole entry): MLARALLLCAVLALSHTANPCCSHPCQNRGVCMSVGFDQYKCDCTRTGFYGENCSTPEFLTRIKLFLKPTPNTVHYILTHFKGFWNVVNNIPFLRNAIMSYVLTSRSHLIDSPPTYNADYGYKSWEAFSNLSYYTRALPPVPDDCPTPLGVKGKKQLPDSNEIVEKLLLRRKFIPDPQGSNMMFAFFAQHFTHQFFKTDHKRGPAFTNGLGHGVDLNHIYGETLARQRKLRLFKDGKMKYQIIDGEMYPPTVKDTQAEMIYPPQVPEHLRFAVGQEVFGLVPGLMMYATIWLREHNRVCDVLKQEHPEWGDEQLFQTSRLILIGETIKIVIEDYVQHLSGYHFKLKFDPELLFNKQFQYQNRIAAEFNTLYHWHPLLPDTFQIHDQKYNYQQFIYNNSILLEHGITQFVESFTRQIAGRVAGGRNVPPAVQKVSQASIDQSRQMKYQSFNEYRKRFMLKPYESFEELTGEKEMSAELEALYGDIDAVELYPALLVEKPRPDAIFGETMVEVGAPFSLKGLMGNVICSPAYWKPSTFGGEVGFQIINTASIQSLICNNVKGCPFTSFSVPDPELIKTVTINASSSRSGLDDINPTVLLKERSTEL

[8] = molecular target: T3, Prostaglandin G/H synthase 1 (Mus musculus) (UniProt P22437); assay: Inhibition of COX-1 in mouse J774 cells using arachidonic acid as substrate assessed as inhibition of prostaglandin E2 production at 10 uM preincubated for 15 mins followed by substrate addition measured after 30 mins by RIA; format: cell-based; outline: as §1
T3 sequence (whole entry): T1 sequence (P22437 whole entry)

[9] = system: Liver; assay: Induction of nitric oxide production in Wistar rat liver homogenate assessed as nitrate level at 1 mM after 1 to 150 mins; format: functional, tissue-based

Cc1c(CC(=O)NCCO[N+](=O)[O-])cc(-c2ccc(S(C)(=O)=O)cc2)n1-c1ccc(F)cc1
Ratio IC50 [1]: > 42
Drug metabolism [2]: Active
IC50 [3]: > 10 µM
Activity [4]: 63%
remaining at 2 h [5]: 100%
remaining at 0.5 h [6]: 100%
IC50 [7]: 1.7 µM
inhibition [8]: 9%
Activity [9]: 38.3 µM
